Published values of several laboratories.
Compare with care: the assays were run in different laboratories.
Target: Mitogen-activated protein kinase kinase kinase 6 (MAP3K6, Homo sapiens, UniProt O95382)
Sequence (O95382 1-1288, as in one of the studies): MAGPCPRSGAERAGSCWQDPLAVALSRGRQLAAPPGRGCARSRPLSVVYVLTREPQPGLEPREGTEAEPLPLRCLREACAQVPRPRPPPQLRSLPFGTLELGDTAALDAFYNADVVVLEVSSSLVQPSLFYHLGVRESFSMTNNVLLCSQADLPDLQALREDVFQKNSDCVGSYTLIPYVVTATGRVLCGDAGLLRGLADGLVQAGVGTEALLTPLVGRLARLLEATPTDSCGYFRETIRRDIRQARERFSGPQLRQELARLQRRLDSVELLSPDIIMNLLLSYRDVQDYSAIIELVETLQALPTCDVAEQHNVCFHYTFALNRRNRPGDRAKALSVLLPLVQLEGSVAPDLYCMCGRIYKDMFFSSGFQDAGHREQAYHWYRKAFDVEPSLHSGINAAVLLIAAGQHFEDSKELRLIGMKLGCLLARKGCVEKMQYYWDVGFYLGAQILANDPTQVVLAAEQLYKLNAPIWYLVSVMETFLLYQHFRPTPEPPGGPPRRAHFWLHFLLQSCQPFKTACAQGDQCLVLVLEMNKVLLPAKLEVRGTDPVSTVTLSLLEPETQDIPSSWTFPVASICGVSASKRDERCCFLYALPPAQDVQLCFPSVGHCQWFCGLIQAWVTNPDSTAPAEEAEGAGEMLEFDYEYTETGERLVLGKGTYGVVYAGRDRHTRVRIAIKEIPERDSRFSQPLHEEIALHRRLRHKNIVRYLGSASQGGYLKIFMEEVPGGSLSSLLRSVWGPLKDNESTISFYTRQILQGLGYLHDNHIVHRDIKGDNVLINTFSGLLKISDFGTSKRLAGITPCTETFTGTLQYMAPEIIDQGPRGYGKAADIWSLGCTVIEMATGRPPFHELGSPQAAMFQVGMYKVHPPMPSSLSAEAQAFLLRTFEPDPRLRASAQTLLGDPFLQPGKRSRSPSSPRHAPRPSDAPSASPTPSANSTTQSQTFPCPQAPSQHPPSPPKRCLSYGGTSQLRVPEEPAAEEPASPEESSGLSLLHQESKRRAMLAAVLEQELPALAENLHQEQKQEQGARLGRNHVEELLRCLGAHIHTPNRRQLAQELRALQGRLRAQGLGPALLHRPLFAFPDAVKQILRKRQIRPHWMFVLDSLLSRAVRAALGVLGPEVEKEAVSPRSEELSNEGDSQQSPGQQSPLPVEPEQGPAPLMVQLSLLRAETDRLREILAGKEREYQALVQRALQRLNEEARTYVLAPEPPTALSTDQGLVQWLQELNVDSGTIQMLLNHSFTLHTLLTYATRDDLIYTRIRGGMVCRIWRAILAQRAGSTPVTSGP

With `Cc1cnc(Nc2ccc(C(=O)N3CCC(N4CCCC4)CC3)cc2)nc1-c1cc2ccccc2s1` the remaining binding was 100% (binding; competition with immobilised ligand; 1 µM).
For `CCOCCn1cc(C(=O)Nc2ccc(-n3nc(-c4cccnc4)cc3C(F)(F)F)cn2)ccc1=O`, the remaining binding was 86% (cell-free assay; competition with immobilised ligand; 1 µM).
`Nc1ncc2c(n1)-c1c([nH]c3ccc(C#CC4CC4)cc13)CCCC2` has a remaining binding of 98% (binding; competition with immobilised ligand; 1 µM).
For `N[C@H]1CCN(c2nccc(-c3cnn4ncccc34)n2)C1`, the remaining binding was 82% (binding; 1 µM).
`FC(F)(F)Oc1cccc(-c2cnc3ccc(-c4ccncc4)nn23)c1` has a remaining binding of 96% (cell-free assay; competition with immobilised ligand; 5 µM).
With `CN(C)c1ncc(F)c(-c2cnn3ncccc23)n1` the remaining binding was 97% (binding; 1 µM).
The remaining binding of `CO[C@@H](C)c1c(Nc2ccc([C@@H](N(C)C(=O)C3CCS(=O)(=O)CC3)C(F)(F)F)cc2)cnc2cc(Cl)nn12` is reported as 100% (cell-free assay; competition with immobilised ligand; 1 µM).
`O=C(c1ccc(Nc2ncc(Cl)c(-c3ccc(Cl)s3)n2)cc1)N1CCC(N2CCCC2)CC1` has a remaining binding of 66% (binding; competition with immobilised ligand; 1 µM).
With `CSc1cccnc1N1CCN(Cc2nc3ccccc3[nH]2)CC1` the remaining binding was 92% (cell-free assay; competition with immobilised ligand; 1 µM).
For `COc1cnc(Nc2cccc(S(N)(=O)=O)c2)nc1N1CCN(c2ccccc2)C(=O)C1`, the remaining binding was 84% (binding; competition with immobilised ligand; 1 µM).
With `CC1CCCN1c1nccc(-c2cnn3ncccc23)n1` (stereo not shown) the remaining binding was 100% (binding; 1 µM).
The remaining binding of `N#CC1(c2ccccn2)CCN(Cc2cc(C(=O)N3CCCC3)c(=O)n3ccccc23)CC1` is reported as 100% (cell-free assay; competition with immobilised ligand; 1 µM).
`COc1cnc(Nc2cccc(S(N)(=O)=O)c2)nc1N1CCN(c2ccccc2)CC1` has a remaining binding of 93% (binding; competition with immobilised ligand; 1 µM).
`CN(CCCC(F)(F)F)c1nccc(-c2cnn3ncccc23)n1` gave a remaining binding of 100% (binding; 1 µM).
For `CS(=O)(=O)N1CCCC(NC(=O)[C@H](CCC2CCCCC2)NC(=O)c2ccc(CNC(=O)c3cnc4ccccn34)cc2)C1` (stereo partly shown), the remaining binding was 100% (cell-free assay; competition with immobilised ligand; 0.1 µM).
`C[C@H]1CCN(c2nccc(-c3cnn4ncccc34)n2)C1` has a remaining binding of 57% (binding; 1 µM).
For `O=C(c1ccc(Nc2nccc(-c3cc4ccccc4s3)n2)cc1)N1CCC(N2CCCC2)CC1`, the remaining binding was 91% (binding; competition with immobilised ligand; 1 µM).
The remaining binding of `O=C(NCC1CCOCC1)c1n[nH]cc1NC(=O)c1c(F)cccc1F` is reported as 77% (binding; competition with immobilised ligand; 1 µM).
The remaining binding of `CN([C@@H]1CCc2c(CC(=O)O)c3cc(S(C)(=O)=O)ccc3n2C1)S(=O)(=O)c1ccc(F)cc1` is reported as 89% (cell-free assay; competition with immobilised ligand; 1 µM).
With `c1cnn2ncc(-c3ccnc(N4CCC45COC5)n3)c2c1` the remaining binding was 61% (binding; 1 µM).
With `CCCOc1ccc([C@@H]2[C@@H](C(=O)O)[C@H](c3ccc4c(c3)OCO4)CN2CC(=O)Nc2c(CC)cccc2CC)cc1` the remaining binding was 77% (cell-free assay; competition with immobilised ligand; 1 µM).
`CCN1CCN(Cc2ccc(C(=O)Nc3ccc(C)c(Oc4ccc5c(c4)CC(=O)N5)c3)cc2C(F)(F)F)CC1` has a remaining binding of 100% (binding; competition with immobilised ligand; 1 µM).
